Most compounds without a hit are left out; they make up all but 0.77% or so of the library.
mIAP activ: activators of mouse IAP, primary screen, biochemical, luminescence, uHTS | muIAP, CDP-Star luminescence, 30 min; stronger effect = higher value; 1 = vehicle-only enzyme signal, 0 = enzyme-free wells | activation factor at 10 µM | hit rate 0.24% among 330,000;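 active = activation factor of at least 2 at 20 µM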
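also added = chemiluminescent substrate CDP-Star | test system = mouse IAP enzyme | signal = chemiluminescence readout | compound = DMSO-dissolved test compounds | incubation = 30 min at room temperature | benchmarks = DMSO wells, no-enzyme wells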
bIAP inhibitor: bovine intestinal alkaline phosphatase inhibitors, primary screen, selectivity assay for TNAP inhibitor project, biochemical, bovine IAP, CDP-star luminescence; inhibition, % at 20 µM; alkaline phosphatase, intestinal [Bos taurus]; purified bovine IAP, 30 min; 190,000 tested, under 10 active; AID 1019, 2008;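 active = over 50% inhibition of intestinal alkaline phosphatase at 20 µM in the single-dose screen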
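Incubation: 30 min reaction at room temperature / Material: purified bovine intestinal alkaline phosphatase (IAP) enzyme / Input: enzyme at 1/65,000,000 dilution / Dosing: 20 µM single dose / Signal: CDP-star luminescence signal / Reagent: CDP-star chemiluminescent phosphatase substrate, 30 µM final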
bIAP act: bovine intestinal alkaline phosphatase activators, primary screen, biochemical, bovine IAP, CDP-star luminescence. purified bovine IAP, 30 min; stronger effect = higher value; fold of DMSO-control signal, blank-subtracted. activation factor at 20 µM. hit rate 0.17% among 200,000;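 active = activation factor of 2 or more at 20 µM, a signal rise over negative controls twice the positive control's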
hIAP act: human IAP activators, primary screen, biochemical, luminescence, uHTS. Intestinal-type alkaline phosphatase (Homo sapiens), P09923. purified human IAP, CDP-Star luminescence, 30 min; stronger effect = higher value; 1 = vehicle-only enzyme, 0 = enzyme-free background. AID 2524, 2010. activation factor at 10 µM. hit rate 0.16% among 330,000;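 active = activation factor of the enzyme at least 2-fold when tested at 20 µM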
Target sequence (P09923 whole entry, looked up): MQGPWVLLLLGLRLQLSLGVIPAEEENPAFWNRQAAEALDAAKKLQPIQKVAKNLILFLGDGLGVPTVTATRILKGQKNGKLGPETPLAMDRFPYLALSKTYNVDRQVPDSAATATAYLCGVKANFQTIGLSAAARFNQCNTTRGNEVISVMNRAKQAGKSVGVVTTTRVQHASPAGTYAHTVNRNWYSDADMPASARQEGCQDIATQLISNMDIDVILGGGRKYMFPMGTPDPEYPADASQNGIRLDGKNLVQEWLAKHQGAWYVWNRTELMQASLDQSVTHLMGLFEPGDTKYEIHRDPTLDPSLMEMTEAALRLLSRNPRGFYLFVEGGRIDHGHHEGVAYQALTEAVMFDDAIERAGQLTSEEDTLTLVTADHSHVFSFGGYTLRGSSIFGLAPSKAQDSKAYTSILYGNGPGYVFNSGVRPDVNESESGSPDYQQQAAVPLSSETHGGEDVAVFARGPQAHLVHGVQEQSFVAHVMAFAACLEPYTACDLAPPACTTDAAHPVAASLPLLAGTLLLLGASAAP
mIAP block: inhibitors of mouse IAP, primary screen, biochemical, luminescence, uHTS | hit rate 0.2% among 330,000 | AID 2806, 2010 | purified mouse IAP, CDP-Star luminescence, 30 min | inhibition, % at 10 µM;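 active = inhibition of at least 40% at 10 µM in the primary screen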;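 also: plate controls were DMSO with enzyme for no effect and no enzyme wells for full effect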
hIAP block: human IAP inhibitors, primary screen, biochemical, luminescence, uHTS | Intestinal-type alkaline phosphatase (Homo sapiens), P09923 | purified IAP, CDP-Star luminescence, 30 min | inhibition, % at 10 µM | hit rate 0.12% among 330,000 | AID 2544, 2010;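 active = inhibition reaching a set limit with compound at 10 µM in the primary screen, cut at about 35% in these data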;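 also: plate controls were DMSO wells with enzyme for no effect and no-enzyme buffer wells for full effect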
mIAP inh confirm: inhibitors of mouse IAP, confirmation, biochemical, luminescence, single concentration | hit rate 4.7% among 11,000 | AID 434971, 2010 | shares compounds with mIAP block | purified mouse IAP, CDP-Star luminescence, 30 min | inhibition, % at 10 µM;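 active = inhibition of at least 40% at 10 µM in either of the two replicates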;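 also: plate controls were DMSO wells with enzyme for no effect and buffer wells lacking enzyme for full effect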
* marks the source's active call; other numbers are inactive results; . = no result given.

SMILES	mIAP activ	bIAP inhibitor	bIAP act	hIAP act	mIAP block	hIAP block	mIAP inh confirm
CC(C)(C)NC(=O)C(=O)NN=C1CCCCCC1	1	2	1	1.1	-5	-7	.
Cc1cccc(S(=O)Cc2ccc(C(=O)N3CCOCC3)o2)c1 (stereo unspecified)	0.98	.	.	1.1	2	-8	.
Cc1cc(C)cc(NC(=O)CCc2ccc(C)o2)c1	0.65	.	.	1	35	0	.
Oc1ccc(-c2csc(Nc3cccc4ccccc34)n2)cc1O	0.37	.	.	0.68	63*	32	80*
O=C1/C(=C/c2ccco2)SC(=S)N1CC1CCCO1 (stereo unspecified)	0.52	.	.	0.86	48*	14	54*
Cc1ccc(S(=O)(=O)/N=C2/NC(=O)/C(=C\c3ccccc3)S2)cc1	0.97	.	.	1.1	3	-8	.
O=C(Nc1cccc(Cl)c1)Nc1cc(S(=O)(=O)N2CCCCC2)ccc1Cl	3.6*	21	0.8	1.1	-257	-11	-108
COc1ccc(/C=C(\NC(=O)c2ccc(Cl)cc2)C(=O)NCC2CCCO2)cc1OC (stereo unspecified)	1.1	.	.	1.2	-15	-20	.
O=C(CNC(=S)N(CCCN1CCOCC1)Cc1cccs1)NCCN1CCOCC1	1	15	0.9	0.93	-2	7	.
COc1ccc(CNC(=O)COC(=O)c2[nH]c(C)c(C(C)=O)c2C)cc1OC	0.92	.	.	1	8	-3	.
CCN1C(=O)/C(=c2\o/c(=C3\C=Cc4ccccc4N3CC)c(=O)n2CC)SC1=S	.	38	0.6	.	.	.	.
Cc1ccc(/C=C2/SC(=O)NC2=S)o1	0.55	24	0.8	1.1	45*	-8	63*
O=C(Nc1ccc(S(=O)(=O)Nc2nccs2)cc1)c1ccc(N2C(=O)c3ccccc3C2=O)cc1	0.91	6	0.9	0.98	9	2	.
Cc1ccccc1-c1cc2nc(C)c(Cl)c(=O)n2[nH]1	0.94	.	.	1	6	-2	.
COc1ccccc1N(C)S(=O)(=O)c1ccc(C(=O)N2CCCc3ccccc32)cc1	0.99	.	.	1	1	-5	.
Cc1ccc(S(=O)(=O)/N=C2/NC(=O)/C(=C/c3ccc(Br)o3)S2)cc1	0.69	-4	1	0.78	31	22	.
C/C=C(\C)C(=O)NCCN1C2=NC[C@@H](Cc3ccccc3)N2C[C@@H]1Cc1ccc(OC)cc1	1.1	.	.	0.89	-8	12	.
Brc1ccc(C[n+]2ccccc2)cc1	0.97	.	.	0.99	3	0	.
NNC(=O)c1cc(O)c(O)c(O)c1	0.37	25	0.8	0.97	63*	3	71*
O=C(c1cccs1)[C@@H]1[C@@H]2C(=O)N(Cc3ccc4c(c3)OCO4)C(=O)[C@@H]2C2c3ccccc3C=CN21 (stereo partly specified)	0.54	7	0.9	0.99	46*	1	43*
COc1ccc(CCN2C(=O)/C(=C\c3ccco3)SC2=S)cc1OC	0.58	6	0.9	1	42*	-1	45*
COc1cc(NC(=S)N2CCN(C)CC2)cc(OC)c1	1	.	.	1.3	0	-30	.
CCCc1c(NC(=O)Nc2ccc(F)cc2)cnn1-c1ccc(Cl)cc1	3.8*	.	.	1.4	-278	-43	-142
COc1ccc(C(CC(=O)NCc2ccccc2)C(C)C)cc1 (stereo unspecified)	1.1	.	.	1	-7	0	.
O=C(N/N=C/c1cccnc1)c1cc(O)c(O)c(O)c1	0.58	.	.	1.1	42*	-14	58*
SMILES	mIAP activ	bIAP inhibitor	bIAP act	hIAP act	mIAP block	hIAP block	mIAP inh confirm
O=C(CC1Nc2cccc3cccc(c23)NC1=O)Nc1ccccc1 (stereo unspecified)	0.63	-8	1.1	1.1	37	-9	.
COc1cccc(C(CC(=O)Nc2cccc3ccccc23)NC(=O)c2ccccc2)c1 (stereo unspecified)	2.1*	-44	1.4	1	-108	-4	-119
Cc1ccc(NC(=S)N2CCN(C(=O)C3CCCO3)CC2)cc1 (stereo unspecified)	1	5	1	0.99	-2	1	.
N#CC(C#N)=C(N)/C(C#N)=C/c1cc(O)c(O)c(O)c1	0.29	.	.	0.97	70*	3	66*
COc1cccc(NC(=O)Nc2ccc(C)c(Cl)c2)c1	4.1*	-2	1	1.3	-309	-27	-117
CCOC(=O)C1=C(C)N=c2s/c(=C/c3cccc([N+](=O)[O-])c3O)c(=O)n2C1c1ccc(OC)cc1OC (stereo unspecified)	0.57	.	.	1	43*	-4	44*
Cc1c2cc(O)c(=O)cc-2oc2cc(O)c(O)cc12	0.27	.	0.4	0.75	73*	25	86*
CN(C)NC(=S)Nc1cccc(C(F)(F)F)c1	0.94	.	.	0.89	6	11	.
Fc1ccccc1NC(=S)NCc1ccc(Cl)cc1	1.5	.	.	1.1	-51	-12	.
O=C(Nc1ccc(Cl)c(Cl)c1)Nc1ccc(Br)cc1F	3.5*	-10	1.1	0.95	-253	5	-124
O=C(NCc1ccccn1)c1ccc(OC2CCN(Cc3ccc(Cl)s3)CC2)cc1	1.2	.	.	0.89	-17	11	.
O=C(N/N=C/c1cc2c(cc1[N+](=O)[O-])OCO2)c1ccccn1	0.6	.	.	1	40*	0	58*
Cc1cc(-c2csc(NC(=O)c3ccc(=O)[nH]c3)n2)c(C)n1Cc1ccco1	0.52	.	.	0.94	48*	6	65*
O=C(O)COc1ccc(/C=C/c2nc(-c3ccccc3O)n[nH]2)cc1	0.48	.	.	0.97	52*	3	62*
OC[C@@H]1[C@@H](c2ccccc2)C(c2ccccc2)=NN1c1ccccc1	2.3*	.	.	.	-127	.	-115
COc1cc(OC)c(NC(=O)CN(C)S(=O)(=O)c2ccc3[nH]c(=O)oc3c2)cc1Cl	0.36	.	.	1.2	64*	-21	86*
CCC1=NN2C(=N)/C(=C\c3ccc(SCc4ccco4)o3)C(=O)N=C2S1	0.26	13	0.9	0.83	74*	17	72*
CC(C)NC(=O)CSc1ccccc1C(=O)N1CCN(S(=O)(=O)Cc2ccccc2)CC1	0.99	.	.	1.1	1	-10	.
CCN(CC(=O)Nc1ccc(OC)cc1)C(=O)Cc1coc2cc(C)c(C)cc12	1	.	.	0.88	-4	12	.
